Some results are limits rather than exact numbers.

For one series, the system named is CCRF-CEM. The series can be described thus: Cytotoxicity against human CCRF-CEM cells incubated for 3 days by XTT assay. Type of series: functional, cell-based. The conditions noted are these: 72 h. An outline of the steps:
(§1)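 Cell viability read by a metabolic XTT tetrazolium method after 3-day incubation of cells with compound. Values are from 2–4 independent experiments.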
(Tetrazolium dyes change colour on reduction, which living cells bring about.)

Series [1] can be described thus: Toxicity against human HuH7 cells incubated for 3 days by CellTiter 96 AQueous One Solution cell proliferation assay. Type of series: cell-based, Huh-7.
Another series concerns HCT-116. The series can be described thus: Cytostatic activity against human HCT116 cells incubated for 3 days by SRB assay. The series is classed as functional. The conditions noted are these: HCT-116, 72 h.
Series [2] in a line: Selectivity index, ratio of CC50 for human HuH7 cells to EC50 for Hepatitis C virus subtype 1b replicons. The series is classed as toxicity, cell-based, Huh-7. The conditions noted are these: read-out: Ratio CC50/EC50.
The subject of series [3] is Hepatitis C virus. Briefly: Antiviral activity against Hepatitis C virus subtype 1a replicons infected in human HuH7 cells assessed as reduction in viral RNA levels by Rt-PCR. The series is classed as functional, organism-based, Hepacivirus hominis. The conditions noted are these: Huh-7. Background: In antiviral work, replicon cells carry a viral genome segment that copies itself.

The next series deals with NCI-H23. The series can be described thus: Cytostatic activity against human NCI-H23 cells incubated for 3 days by SRB assay. The series is classed as functional. The conditions noted are these: NCI-H23, 72 h.
Series [4] concerns Hepatitis C virus. Briefly: Antiviral activity against Hepatitis C virus subtype 1b replicons infected in human HuH7 cells assessed as reduction in viral RNA levels by Rt-PCR. Type of series: functional, organism-based, Hepacivirus hominis. The conditions noted are these: genotype 1b, Huh-7.
Series [5] is described as follows: Selectivity index, ratio of CC50 for human HuH7 cells to EC50 for Hepatitis C virus subtype 1a replicons. The series is classed as toxicity, cell-based, Huh-7. Conditions: read-out: Ratio CC50/EC50.
Series [6] can be described thus: Cytotoxicity against human HeLaS3 cells incubated for 3 days by XTT assay. Type of series: functional, cell-based. The conditions noted are these: HeLa S3, 72 h. An outline of the steps: as §1
The test system of a further series is HL-60. Briefly: Cytotoxicity against human HL60 cells incubated for 3 days by XTT assay. Type of series: functional, cell-based. The conditions noted are these: HL-60, 72 h. The method, boiled down: as §1
The next series has as its system DU-145. The series can be described thus: Cytostatic activity against human DU145 cells incubated for 3 days by SRB assay. The conditions noted are these: DU-145, 72 h. Type of series: functional. On the technique in general: The SRB assay estimates cell density from bound dye.
The nature of series [7]: Cytostatic activity against human Hs578 cells incubated for 3 days by SRB assay. The series is classed as functional. Conditions: Hs578, 72 h.

As a reminder, the IC50 is the concentration that gives 50% inhibition. A higher IC50 goes with lower potency. As a reminder, the CC50 is the concentration at which the toxic effect on the cells reaches its halfway point. A low value points to harm at low concentration. The term GI50 denotes the concentration at which growth is held to half of that of the control. The term EC50 denotes the concentration needed to bring the measured effect to its halfway point. Take `C[C@@]1(O)[C@H](O)[C@@H](CO)O[C@H]1n1cc(I)c2c(N)ncnc21`: the IC50 in the series on CCRF-CEM was 4380 nM; in series [6], 7500 nM; in the series on HL-60, above 10000 nM. Further, the cytotoxic concentration (CC50) at 72 h in series [1] is 19800 nM. The GI50 came out at 6650 nM in the series on HCT-116, 790 nM in the series with NCI-H23, 3380 nM with DU-145 and 4390 nM in [7]. Further, the selectivity ratio in series [2] and in series [5] was 65 throughout. Besides, the values for the EC50 with Hepatitis C virus [3] and in the series with Hepatitis C virus [4] were 370 nM and 380 nM, respectively.

`C#Cc1cn([C@@H]2O[C@H](CO)[C@@H](O)[C@@H]2F)c2ncnc(N)c12`: the IC50 is 180 nM in the series with CCRF-CEM, 220 nM in series [6] and 200 nM with HL-60. The midpoint of cytotoxicity in series [1], the CC50 at 72 h, lay at 2680 nM. The GI50 in the series with HCT-116 turned out to be 108 nM; in the series with NCI-H23 it was 48 nM; with DU-145 it was 2 nM; in series [7] it was 65 nM. The selectivity ratio in series [2] and in [5] was below 10 throughout. Also, the EC50 in the series with Hepatitis C virus [3] and with Hepatitis C virus [4] was 360 nM in each case.

Regarding `Nc1ncnc2c1c(-c1cnn[nH]1)cn2[C@@H]1O[C@H](CO)[C@@H](O)[C@@H]1F`, the figures for the IC50 (in the series on CCRF-CEM; in series [6]; in the series with HL-60) were 3450 nM, 6660 nM and above 10000 nM, respectively. In addition, in series [1], the CC50 at 72 h was 10900 nM. Further, the GI50 in the series on HCT-116 turned out to be 7640 nM; in the series on NCI-H23 it was 5360 nM; with DU-145, 9410 nM; in series [7] it was 1820 nM. The selectivity ratio in series [2] and in series [5] was below 10 throughout. In addition, the EC50 in the series on Hepatitis C virus [3] is 1830 nM; in the series on Hepatitis C virus [4] it was 920 nM.
